Measured values taken from ChEMBL document CHEMBL1148498, “Diphenylmethane skeleton as a multi-template for nuclear receptor ligands: preparation of FXR and PPAR ligands” (Bioorg Med Chem Lett, 2006).
Active and inactive are the calls of the source. The calls are words filed in the database; no cut-off is given here.

What was measured:
[1] = molecular target: T1, Bile acid receptor (Homo sapiens) (UniProt Q96RI1); test: (§1) Agonist activity at human recombinant FXR by transactivation of TK-MH100x4-LUC reporter gene in HEK293 cells; assay type: functional, cell-based
T1 sequence (whole entry): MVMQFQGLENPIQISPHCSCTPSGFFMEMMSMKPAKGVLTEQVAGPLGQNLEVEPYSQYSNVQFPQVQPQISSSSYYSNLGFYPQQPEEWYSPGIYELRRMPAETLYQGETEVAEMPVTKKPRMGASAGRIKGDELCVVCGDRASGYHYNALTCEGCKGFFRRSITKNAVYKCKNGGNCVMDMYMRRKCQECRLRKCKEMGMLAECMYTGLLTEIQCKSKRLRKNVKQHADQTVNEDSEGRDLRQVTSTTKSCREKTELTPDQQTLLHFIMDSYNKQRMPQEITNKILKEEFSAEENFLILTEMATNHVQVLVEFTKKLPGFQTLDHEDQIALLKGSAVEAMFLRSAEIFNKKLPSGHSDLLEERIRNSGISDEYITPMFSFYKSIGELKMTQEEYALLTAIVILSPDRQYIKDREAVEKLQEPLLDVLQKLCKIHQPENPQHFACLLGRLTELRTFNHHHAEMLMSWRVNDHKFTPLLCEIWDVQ

[2] = molecular target: T2, Peroxisome proliferator-activated receptor alpha (Homo sapiens, UniProt Q07869); test: Agonist activity at human recombinant PPARalpha by transactivation of TK-MH100x4-LUC reporter gene in HEK293 cells; assay type: functional, cell-based
T2 sequence (Q07869 whole entry): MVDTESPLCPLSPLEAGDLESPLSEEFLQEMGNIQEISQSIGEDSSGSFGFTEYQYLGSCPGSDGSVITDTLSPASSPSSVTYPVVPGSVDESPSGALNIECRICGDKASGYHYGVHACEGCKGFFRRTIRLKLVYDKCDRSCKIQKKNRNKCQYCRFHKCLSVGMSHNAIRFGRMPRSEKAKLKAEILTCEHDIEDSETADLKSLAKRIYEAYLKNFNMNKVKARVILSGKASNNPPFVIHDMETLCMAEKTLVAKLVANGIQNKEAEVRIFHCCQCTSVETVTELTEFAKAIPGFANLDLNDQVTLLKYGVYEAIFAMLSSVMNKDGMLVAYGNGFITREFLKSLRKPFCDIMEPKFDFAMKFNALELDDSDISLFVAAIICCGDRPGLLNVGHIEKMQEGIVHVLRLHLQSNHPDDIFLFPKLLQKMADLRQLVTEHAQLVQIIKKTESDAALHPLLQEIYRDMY
Method in brief: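 GAL4 fusion of the human PPARα receptor (CMX-GAL4N-hPPARα) with the TK-MH100x4-LUC reporter, plus CMX β-galactosidase for normalization. HEK293 cells were grown in DMEM with 5% FBS at 37 °C and 5% CO2 and transfected by calcium phosphate coprecipitation. Compounds were added 8 h after transfection. Luciferase was read by luminometer, normalized to β-galactosidase, and averaged over three repeat experiments.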

[3] = molecular target: T3, Peroxisome proliferator-activated receptor delta (Homo sapiens) (UniProt Q03181); test: Activity at human recombinant PPARdelta by transactivation of TK-MH100x4-LUC reporter gene in HEK293 cells at 10 uM; assay type: cell-based
T3 sequence (whole entry): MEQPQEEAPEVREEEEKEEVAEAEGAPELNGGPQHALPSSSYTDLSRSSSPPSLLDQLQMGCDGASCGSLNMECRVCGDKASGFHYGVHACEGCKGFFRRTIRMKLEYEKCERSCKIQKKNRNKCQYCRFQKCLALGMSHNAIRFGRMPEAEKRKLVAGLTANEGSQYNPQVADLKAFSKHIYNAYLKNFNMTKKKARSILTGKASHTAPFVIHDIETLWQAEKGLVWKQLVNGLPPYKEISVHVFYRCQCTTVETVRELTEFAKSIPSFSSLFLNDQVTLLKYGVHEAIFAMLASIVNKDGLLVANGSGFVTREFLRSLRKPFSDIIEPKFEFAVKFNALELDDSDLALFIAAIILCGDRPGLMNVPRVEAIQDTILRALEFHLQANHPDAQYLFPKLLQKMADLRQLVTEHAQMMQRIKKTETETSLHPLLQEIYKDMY

[4] = molecular target: T4, Vitamin D3 receptor (Homo sapiens) (UniProt P11473); test: Activity at human recombinant VDR by transactivation of TK-MH100x4-LUC reporter gene in HEK293 cells at 10 uM; assay type: cell-based
T4 sequence (whole entry): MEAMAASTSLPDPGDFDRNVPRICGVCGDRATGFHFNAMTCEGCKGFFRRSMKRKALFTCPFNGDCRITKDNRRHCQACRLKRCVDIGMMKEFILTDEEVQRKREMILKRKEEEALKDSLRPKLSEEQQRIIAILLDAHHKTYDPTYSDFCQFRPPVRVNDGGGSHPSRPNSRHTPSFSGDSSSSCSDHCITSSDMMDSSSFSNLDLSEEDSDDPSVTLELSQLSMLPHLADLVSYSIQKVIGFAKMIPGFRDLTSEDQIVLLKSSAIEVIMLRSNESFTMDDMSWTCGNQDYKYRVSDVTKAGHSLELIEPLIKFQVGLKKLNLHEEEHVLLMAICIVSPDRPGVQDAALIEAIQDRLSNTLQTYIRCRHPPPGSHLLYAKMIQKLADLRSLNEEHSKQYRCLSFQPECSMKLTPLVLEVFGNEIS

[5] = molecular target: T5, Oxysterols receptor LXR-alpha (Homo sapiens) (UniProt Q13133); test: Activity at human recombinant LXRalpha by transactivation of TK-MH100x4-LUC reporter gene in HEK293 cells at 10 uM; assay type: cell-based
T5 sequence (whole entry): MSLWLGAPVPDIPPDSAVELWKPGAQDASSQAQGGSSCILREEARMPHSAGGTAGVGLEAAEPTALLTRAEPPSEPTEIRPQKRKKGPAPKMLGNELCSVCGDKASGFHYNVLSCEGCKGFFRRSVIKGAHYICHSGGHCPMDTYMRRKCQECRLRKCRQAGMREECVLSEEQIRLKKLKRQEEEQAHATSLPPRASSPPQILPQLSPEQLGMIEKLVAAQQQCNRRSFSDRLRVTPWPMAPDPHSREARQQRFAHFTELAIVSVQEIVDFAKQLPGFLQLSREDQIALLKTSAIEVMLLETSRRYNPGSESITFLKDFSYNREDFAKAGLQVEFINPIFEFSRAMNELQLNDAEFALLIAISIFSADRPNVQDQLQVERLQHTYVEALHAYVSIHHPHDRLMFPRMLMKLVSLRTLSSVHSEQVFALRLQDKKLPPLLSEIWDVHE

[6] = molecular target: T6, Peroxisome proliferator-activated receptor alpha (Homo sapiens) (UniProt Q07869); test: Activity at human recombinant PPARalpha by transactivation of TK-MH100x4-LUC reporter gene in HEK293 cells at 10 uM; assay type: cell-based
T6 sequence (whole entry): T2 sequence (Q07869 whole entry)

Bile acid receptor = molecular target: T7, Bile acid receptor (Homo sapiens, UniProt Q96RI1); test: as §1; assay type: functional, cell-based
T7 sequence (Q96RI1 whole entry): T1 sequence (whole entry)

[7] = molecular target: T1, Bile acid receptor (Homo sapiens); test: Activity at human recombinant FXR by transactivation of TK-MH100x4-LUC reporter gene in HEK293 cells at 10 uM; assay type: cell-based
[8] = molecular target: T8, Retinoic acid receptor alpha (Homo sapiens) (UniProt P10276); test: Activity at human recombinant RARalpha by transactivation of TK-MH100x4-LUC reporter gene in HEK293 cells at 10 uM; assay type: cell-based
T8 sequence (whole entry): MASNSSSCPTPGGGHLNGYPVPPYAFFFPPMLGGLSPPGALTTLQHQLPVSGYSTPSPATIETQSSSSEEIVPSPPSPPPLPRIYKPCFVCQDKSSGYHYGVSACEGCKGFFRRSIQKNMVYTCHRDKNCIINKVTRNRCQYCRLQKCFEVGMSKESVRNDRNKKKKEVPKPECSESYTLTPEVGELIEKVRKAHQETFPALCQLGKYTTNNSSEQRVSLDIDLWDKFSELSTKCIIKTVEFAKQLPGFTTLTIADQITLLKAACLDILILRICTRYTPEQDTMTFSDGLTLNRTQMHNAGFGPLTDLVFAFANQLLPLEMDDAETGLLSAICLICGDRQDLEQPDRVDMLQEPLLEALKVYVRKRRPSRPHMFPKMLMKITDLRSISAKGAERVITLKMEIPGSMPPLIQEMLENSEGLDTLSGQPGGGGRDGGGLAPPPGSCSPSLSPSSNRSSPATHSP

[9] = molecular target: T9, Retinoic acid receptor RXR-alpha (Homo sapiens) (UniProt P19793); test: Activity at human recombinant RXRalpha by transactivation of TK-MH100x4-LUC reporter gene in HEK293 cells at 10 uM; assay type: cell-based
T9 sequence (whole entry): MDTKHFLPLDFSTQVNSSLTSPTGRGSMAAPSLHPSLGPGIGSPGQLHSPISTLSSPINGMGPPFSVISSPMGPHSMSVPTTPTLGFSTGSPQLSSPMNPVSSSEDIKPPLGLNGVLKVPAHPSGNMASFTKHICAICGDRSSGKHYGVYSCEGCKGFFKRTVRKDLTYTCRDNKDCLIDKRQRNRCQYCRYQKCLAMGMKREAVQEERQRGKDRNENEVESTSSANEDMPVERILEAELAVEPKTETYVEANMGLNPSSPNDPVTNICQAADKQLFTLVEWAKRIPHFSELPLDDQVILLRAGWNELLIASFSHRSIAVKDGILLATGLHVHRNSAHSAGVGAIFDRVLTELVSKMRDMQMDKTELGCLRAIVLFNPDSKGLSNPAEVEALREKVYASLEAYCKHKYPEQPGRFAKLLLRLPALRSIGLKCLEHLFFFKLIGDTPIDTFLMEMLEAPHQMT

[10] = molecular target: T10, Peroxisome proliferator-activated receptor gamma (Homo sapiens) (UniProt P37231); test: Activity at human recombinant PPARgamma by transactivation of TK-MH100x4-LUC reporter gene in HEK293 cells at 10 uM; assay type: cell-based
T10 sequence (whole entry): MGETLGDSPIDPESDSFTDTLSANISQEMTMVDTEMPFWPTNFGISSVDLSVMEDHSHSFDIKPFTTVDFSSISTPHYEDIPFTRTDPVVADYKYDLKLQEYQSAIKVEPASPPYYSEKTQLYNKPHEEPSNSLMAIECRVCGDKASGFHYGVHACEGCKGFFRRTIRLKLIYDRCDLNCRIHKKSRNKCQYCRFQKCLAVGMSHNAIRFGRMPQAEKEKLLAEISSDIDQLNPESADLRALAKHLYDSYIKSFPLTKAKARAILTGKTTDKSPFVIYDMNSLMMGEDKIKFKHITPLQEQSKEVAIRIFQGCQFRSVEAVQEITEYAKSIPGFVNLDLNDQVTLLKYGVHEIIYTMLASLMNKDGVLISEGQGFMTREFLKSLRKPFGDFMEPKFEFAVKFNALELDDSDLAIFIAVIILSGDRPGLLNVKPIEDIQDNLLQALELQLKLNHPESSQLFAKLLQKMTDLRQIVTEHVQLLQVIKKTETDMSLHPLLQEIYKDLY

SMILES | Activity [1] | EC50 [2] [µM] | Activity [3] | Activity [4] | Activity [5] | Activity [6] | EC50 (Bile acid receptor) [µM] | Activity [7] | Activity [8] | Activity [9] | Activity [10]
CCC(CC)(c1ccc(NCC(O)CO)c(C)c1)c1ccc(OCc2c(-c3c(Cl)cccc3Cl)noc2C(C)C)c(C)c1 (stereo not given) | Active |  |  |  |  |  |  |  |  |  | 
CC(C)(Oc1ccc(C(=O)c2ccc(Cl)cc2)cc1)C(=O)O [FENOFIBRIC ACID] |  | 9.2 |  |  |  |  |  |  |  |  | 
CCC(CC)(c1ccc(OCC(=O)O)c(C)c1)c1ccc(OCc2c(-c3c(Cl)cccc3Cl)noc2C(C)C)c(C)c1 |  |  | inactive | inactive | inactive | inactive | 3.4 | Active | inactive | inactive | inactive
CCC(Oc1ccc(C2(c3ccc(OC(CC)C(=O)O)c(C)c3)CCCCC2)cc1C)C(=O)O (stereo not given) |  | 3.5 | inactive | inactive | inactive | Active |  | inactive | inactive | inactive | inactive
